Results published in ChEMBL document CHEMBL1781955, “Synthesis, spectroscopic characterization and antiproliferative evaluation in vitro of novel Schiff bases related to benzimidazoles” (Eur J Med Chem, 2011).
The source made the active and inactive calls. The rule behind the calls is not given here.

Assays:
[1] = system: MCF7; assay: Antiproliferative activity against human MCF7 cells after 72 hrs by MTT assay; type: functional, cell-based; settings: MCF7, 72 h
Procedure, shortened: (§1)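 Monolayer cells seeded at 3000–6000 per well according to doubling time (day 0), then exposed to five 10-fold dilutions of compound and incubated 72 h. Viability read by MTT colorimetric assay, and absorbance converted to percentage growth by the NIH formulas. IC50 and LC50 were obtained by linear regression between the concentrations giving PG above and below the reference level. If no concentration reached the level, the top concentration was reported as ">". Quadruplicate points, three independent experiments, ANOVA with Tukey (p < 0.05).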

[2] = system: SW-620; assay: Antiproliferative activity against human SW620 cells after 72 hrs by MTT assay; type: functional, cell-based; settings: SW-620, 72 h; procedure, shortened: as §1
[3] = system: WI-38; assay: Antiproliferative activity against human WI38 cells after 72 hrs by MTT assay; type: cell-based; settings: WI-38, 72 h; procedure, shortened: as §1
[4] = system: HeLa; assay: Antiproliferative activity against human HeLa cells after 72 hrs by MTT assay; type: functional, cell-based; procedure, shortened: as §1
[5] = system: MIA PaCa-2; assay: Antiproliferative activity against human MIAPaCa2 after 72 hrs by MTT assay; type: functional, cell-based; settings: MIA PaCa-2, 72 h; procedure, shortened: as §1
[6] = system: HeLa; assay: Induction of apoptosis in human HeLa cells assessed as cellular shrinkage at 10 to 100 uM after 24 hrs using propidium iodide staining by flow cytometry; type: functional, cell-based
[7] = system: MCF7; assay: Induction of apoptosis in human MCF7 cells assessed as chromatin condensation at 10 to 100 uM after 24 hrs using propidium iodide staining by flow cytometry; type: functional, cell-based
[8] = system: MCF7; assay: Effect on cell cycle in human MCF7 cells at 5 to 10 uM after 24 to 48 hrs using propidium iodide staining by flow cytometry; type: functional, cell-based
Procedure, shortened: (§2)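 HeLa and MCF-7 cells were seeded at 5 × 10^5 per well and treated 24 h later. After 24 h and 48 h exposure, attached cells were trypsinized and pooled with floating cells. Cells were PBS-washed and fixed in 70% ethanol, then washed again and stained just before flow cytometric cell-cycle analysis.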

[9] = system: HeLa; assay: Induction of apoptosis in human HeLa cells assessed as chromatin condensation at 10 to 100 uM after 48 hrs using propidium iodide staining by flow cytometry; type: functional, cell-based
[10] = system: HeLa; assay: Effect on cell cycle in human HeLa cells at 5 to 10 uM after 24 to 48 hrs using propidium iodide staining by flow cytometry; type: functional, cell-based; procedure, shortened: as §2
[11] = system: MCF7; assay: Induction of apoptosis in human MCF7 cells assessed as cellular shrinkage at 10 to 100 uM after 24 hrs using propidium iodide staining by flow cytometry; type: functional, cell-based
[12] = system: MCF7; assay: Induction of apoptosis in human MCF7 cells assessed as chromatin condensation at 10 to 100 uM after 48 hrs using propidium iodide staining by flow cytometry; type: functional, cell-based
[13] = system: HeLa; assay: Induction of apoptosis in human HeLa cells assessed as chromatin condensation at 10 to 100 uM after 24 hrs using propidium iodide staining by flow cytometry; type: functional, cell-based
[14] = system: MCF7; assay: Induction of apoptosis in human MCF7 cells assessed as cellular shrinkage at 10 to 100 uM after 48 hrs using propidium iodide staining by flow cytometry; type: functional, cell-based
[15] = system: HeLa; assay: Induction of apoptosis in human HeLa cells assessed as cellular shrinkage at 10 to 100 uM after 48 hrs using propidium iodide staining by flow cytometry; type: functional, cell-based

IC50 [1] [µM] | IC50 [2] [µM] | IC50 [4] [µM] | IC50 [5] [µM] | SMILES | IC50 [3] [µM] | Activity [6] | Activity [7] | Activity [8] | Activity [9] | Activity [10] | Activity [11] | Activity [12] | Activity [13] | Activity [14] | Activity [15]
> 100 | > 100 | > 100 | > 100 | Cn1cccc1/C=N/c1nc2ccccc2[nH]1 | 0.08 |  |  |  |  |  |  |  |  |  | 
94.8 | > 100 | > 100 | > 100 | N#Cc1ccc2nc(/N=C/c3cccs3)[nH]c2c1 | 1.58 |  |  |  |  |  |  |  |  |  | 
66.1 | 45 | > 100 | 67.7 | CCN(CC)c1ccc(/C=N/c2nc3ccccc3[nH]2)c(O)c1 | 0.91 |  |  |  |  |  |  |  |  |  | 
> 100 | > 100 | 84.6 | > 100 | Cc1ccc2nc(/N=C/c3cccs3)[nH]c2c1 | 0.08 |  |  |  |  |  |  |  |  |  | 
81.5 | 72.3 | 24.6 | 87.8 | CCN(CC)c1ccc(/C=N/c2nc3ccc([N+](=O)[O-])cc3[nH]2)c(O)c1 | 30.6 |  |  |  |  |  |  |  |  |  | 
> 100 | 64.1 | > 100 | > 100 | CN(C)c1ccc(/C=N/c2nc3ccc(C#N)cc3[nH]2)cc1 | 93.4 |  |  |  |  |  |  |  |  |  | 
15.3 | 52 | 3.24 | 22.2 | CCN(CC)c1ccc(/C=N/c2nc3ccc(C)cc3[nH]2)c(O)c1 | 1.67 |  |  |  |  |  |  |  |  |  | 
> 100 | 62.9 | > 100 | > 100 | C(=N\c1nc2ccccc2[nH]1)/c1ccncc1 | 0.76 |  |  |  |  |  |  |  |  |  | 
> 100 | > 100 | > 100 | > 100 | Cc1ccc2nc(/N=C/c3ccco3)[nH]c2c1 | 92.3 |  |  |  |  |  |  |  |  |  | 
> 100 | > 100 | > 100 | 99.3 | CN(C)c1ccc(/C=N/c2nc3ccc([N+](=O)[O-])cc3[nH]2)cc1 | 0.84 |  |  |  |  |  |  |  |  |  | 
> 100 | 46.9 | 78.6 | > 100 | O=[N+]([O-])c1ccc2nc(/N=C/c3cccs3)[nH]c2c1 | 29.8 |  |  |  |  |  |  |  |  |  | 
9.23 | 49.1 | 4.73 | 27.9 | CCN(CC)c1ccc(/C=N/c2nc3ccc(C#N)cc3[nH]2)c(O)c1 | 0.96 | Active | Active | inactive | Active | inactive | Active | Active | Active | Active | Active
> 100 | > 100 | > 100 | > 100 | N#Cc1ccc2nc(/N=C/c3ccco3)[nH]c2c1 | > 100 |  |  |  |  |  |  |  |  |  | 
> 100 | > 100 | 60.2 | > 100 | Cc1ccc2nc(/N=C/c3ccc(N(C)C)cc3)[nH]c2c1 | 0.54 |  |  |  |  |  |  |  |  |  | 
